Our source for the MIC values is ChEMBL document CHEMBL1122413, “Chloralanyl and propargylglycyl dipeptides. Suicide substrate containing antibacterials” (1983).

In brackets after ≈: the same amount, converted by molar mass.

In one test the test system is Staphylococcus aureus. In words: Minimum inhibitory concentration against Staphylococcus aureus. In kind it is functional. The essentials:
(§1)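 Agar dilution on defined peptide susceptibility medium with peptide in serial twofold dilutions. Strains subcultured on blood or chocolate agar. Inoculum from overnight culture in liquid peptide medium, diluted to approx 1×10^7 cfu/mL, applied by Steers replicator. Plates incubated overnight at 37 °C. MIC taken as lowest concentration permitting fewer than ten colonies at 16–18 h.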

A further test has as its system Haemophilus influenzae. Description: Minimum inhibitory concentration against Hemophilus influenzae. In kind it is functional. The essentials:
(§2)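 Agar dilution on defined peptide susceptibility medium with hemin (25 μg/mL), NAD (25 μg/mL) and Isovitalex (1%) added, peptide in serial twofold dilutions. Colonies from overnight chocolate or blood agar resuspended in liquid peptide medium to 10⁸ cfu/mL, applied by Steers replicator. Incubation overnight at 37 °C under 7% CO₂. MIC: lowest concentration giving fewer than ten colonies at 16–18 h.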

The next test has as its system Serratia marcescens. Description: Minimum inhibitory concentration against Serratia marcescens. Format: functional. The essentials:
as §1

Another test relates to Salmonella typhimurium. In words: Minimum inhibitory concentration against Salmonella Typhimurium. In kind it is functional, Salmonella enterica subsp. enterica serovar Typhimurium. The note with it: Salmonella enterica. An outline of the steps: as §1
Another test concerns Klebsiella aerogenes. Description: Minimum inhibitory concentration against Enterobacter aerogenes. In kind it is functional. The essentials: as §1
In the next test the test system is Enterobacter cloacae. In words: Minimum inhibitory concentration against Enterobacter cloacae. Format: functional. An outline of the steps: as §1
For another test, the system named is Morganella morganii. Description: Minimum inhibitory concentration against Morganella morganii. Format: functional. The essentials:
as §1

In a further test the test system is Enterococcus faecalis. In words: Minimum inhibitory concentration against Streptococcus faecalis. In kind it is functional. An outline of the steps: as §1
The next test concerns Klebsiella pneumoniae. In words: Minimum inhibitory concentration against Klebsiella pneumoniae. In kind it is functional. An outline of the steps:
as §1

The subject of a further test is Shigella flexneri. In words: Minimum inhibitory concentration against Shigella flexneri. In kind it is functional. The essentials:
as §1

The test system of the next test is Proteus mirabilis. In words: Minimum inhibitory concentration against Proteus mirabilis. Format: functional. An outline of the steps: as §1
Test [1] relates to Staphylococcus epidermidis. In words: Minimum inhibitory concentration against Staphylococcus epidermidis. In kind it is functional. The essentials: as §1
The test system of the next test is Streptococcus pyogenes. In words: Minimum inhibitory concentration against Streptococcus pyogenes. Format: functional. An outline of the steps:
as §2

The subject of another test is Pseudomonas aeruginosa. In words: Minimum inhibitory concentration against Pseudomonas aeruginosa. In kind it is functional. The essentials:
as §1

In a further test the test system is Escherichia coli. Description: Minimum inhibitory concentration against Escherichia coli. In kind it is functional. The essentials:
as §1

For a further test, the system named is Streptococcus agalactiae. In words: Minimum inhibitory concentration against Streptococcus agalactiae. In kind it is functional. The essentials: as §2

On to `C#CC[C@H](NC(=O)[C@@H](N)CCl)C(=O)O.O=C(O)C(F)(F)F`, for which the MIC is 0.1 µg/mL against Staphylococcus aureus; 1.56 µg/mL against Haemophilus influenzae; greater than 100 µg/mL in the test with Serratia marcescens; greater than 100 µg/mL in the test with Salmonella typhimurium; 25 µg/mL against Klebsiella aerogenes; 25 µg/mL with Enterobacter cloacae. The MIC was greater than 100 µg/mL in the test with Morganella morganii; 3.12 µg/mL in the test on Enterococcus faecalis; greater than 100 µg/mL against Klebsiella pneumoniae; 3.12 µg/mL in the test on Shigella flexneri; greater than 100 µg/mL in the test on Proteus mirabilis; 0.05 µg/mL in test [1]. Moreover, the MIC against Streptococcus pyogenes was 25 µg/mL; in the test on Pseudomonas aeruginosa it was greater than 100 µg/mL; against Escherichia coli, 3.12 µg/mL; against Streptococcus agalactiae, 0.39 µg/mL.

In the case of `CCC[C@H](N)C(=O)N[C@@H](CCl)C(=O)O.O=C(O)C(F)(F)F`, the MIC against Staphylococcus aureus is 0.025 µg/mL; in the test on Haemophilus influenzae, 0.78 µg/mL; against Serratia marcescens it was greater than 100 µg/mL; in the test with Salmonella typhimurium, greater than 100 µg/mL; in the test on Klebsiella aerogenes, greater than 100 µg/mL; against Enterobacter cloacae, 6.25 µg/mL. Moreover, the MIC with Morganella morganii is 50 µg/mL; in the test with Enterococcus faecalis, 0.39 µg/mL; in the test on Klebsiella pneumoniae, greater than 100 µg/mL; with Shigella flexneri, greater than 100 µg/mL; against Proteus mirabilis, 12.5 µg/mL; in [1], 0.025 µg/mL. Besides, the MIC in the test with Streptococcus pyogenes is greater than 100 µg/mL; in the test on Pseudomonas aeruginosa, greater than 100 µg/mL; with Escherichia coli, 1.56 µg/mL; in the test with Streptococcus agalactiae it was 0.2 µg/mL.

Turning to `C#CCC(NC(=O)[C@H](C)N)C(=O)O.O=C(O)C(F)(F)F` (some centres undefined), the MIC against Staphylococcus aureus, in the test on Haemophilus influenzae, with Serratia marcescens, against Salmonella typhimurium, against Klebsiella aerogenes and with Enterobacter cloacae was greater than 100 µg/mL throughout. Also, the MIC against Morganella morganii was greater than 100 µg/mL; with Enterococcus faecalis, greater than 100 µg/mL; in the test on Klebsiella pneumoniae, greater than 100 µg/mL; against Shigella flexneri, greater than 100 µg/mL; against Proteus mirabilis, greater than 100 µg/mL; in test [1], 3.12 µg/mL. The MIC was greater than 100 µg/mL against Streptococcus pyogenes, greater than 100 µg/mL in the test on Pseudomonas aeruginosa, greater than 100 µg/mL in the test with Escherichia coli and 50 µg/mL in the test on Streptococcus agalactiae.

In the case of `C#CCC(NC(=O)[C@H](N)CCl)C(=O)O.O=C(O)C(F)(F)F` (some centres undefined), the MIC in the test on Staphylococcus aureus, against Haemophilus influenzae, in the test with Serratia marcescens, in the test on Salmonella typhimurium, against Klebsiella aerogenes and against Enterobacter cloacae was greater than 100 µg/mL each time. Besides, the MIC (in the test on Morganella morganii; in the test with Enterococcus faecalis; in the test on Klebsiella pneumoniae; against Shigella flexneri; with Proteus mirabilis; in test [1]) was greater than 100 µg/mL each time. Further, the MIC in the test with Streptococcus pyogenes, in the test with Pseudomonas aeruginosa, in the test with Escherichia coli and against Streptococcus agalactiae was greater than 100 µg/mL throughout.

Consider `C#CC[C@H](N)C(=O)N[C@@H](C)C(=O)O.O=C(O)C(F)(F)F`, for which the MIC against Staphylococcus aureus, against Haemophilus influenzae, in the test on Serratia marcescens, in the test with Salmonella typhimurium, with Klebsiella aerogenes and with Enterobacter cloacae was greater than 100 µg/mL in each case. In addition, the MIC in the test with Morganella morganii is greater than 100 µg/mL; against Enterococcus faecalis, greater than 100 µg/mL; in the test on Klebsiella pneumoniae it was greater than 100 µg/mL; against Shigella flexneri, greater than 100 µg/mL; in the test with Proteus mirabilis, greater than 100 µg/mL; in test [1] it was 1.56 µg/mL. Also, the MIC against Streptococcus pyogenes, against Pseudomonas aeruginosa, with Escherichia coli and in the test on Streptococcus agalactiae was greater than 100 µg/mL each time.

As to `C#CCC(N)C(=O)N[C@@H](C)C(=O)O.O=C(O)C(F)(F)F` (some centres undefined), the MIC with Staphylococcus aureus is 50 µg/mL; with Haemophilus influenzae, greater than 100 µg/mL; in the test on Serratia marcescens, greater than 100 µg/mL; in the test with Salmonella typhimurium it was greater than 100 µg/mL; in the test with Klebsiella aerogenes, greater than 100 µg/mL; in the test with Enterobacter cloacae it was greater than 100 µg/mL. In addition, the MIC with Morganella morganii was greater than 100 µg/mL; with Enterococcus faecalis, greater than 100 µg/mL; against Klebsiella pneumoniae it was greater than 100 µg/mL; against Shigella flexneri, greater than 100 µg/mL; in the test with Proteus mirabilis, greater than 100 µg/mL; in [1], 3.12 µg/mL. Besides, the MIC against Streptococcus pyogenes, with Pseudomonas aeruginosa, in the test on Escherichia coli and in the test on Streptococcus agalactiae was greater than 100 µg/mL throughout.

Turning to `C[C@H](N)C(=O)N[C@H](CCl)C(=O)O.O=C(O)C(F)(F)F`, the MIC against Staphylococcus aureus, against Haemophilus influenzae, with Serratia marcescens, in the test with Salmonella typhimurium, in the test with Klebsiella aerogenes and in the test on Enterobacter cloacae was greater than 100 µg/mL throughout. Further, the MIC (with Morganella morganii; in the test with Enterococcus faecalis; against Klebsiella pneumoniae; in the test with Shigella flexneri; in the test on Proteus mirabilis; in test [1]) was greater than 100 µg/mL throughout. The MIC against Streptococcus pyogenes, in the test on Pseudomonas aeruginosa, against Escherichia coli and in the test on Streptococcus agalactiae was greater than 100 µg/mL in each case.

As for `N[C@@H](CCl)C(=O)N[C@@H](CCl)C(=O)O.O=C(O)C(F)(F)F`, the MIC in the test with Staphylococcus aureus is 0.05 µg/mL; in the test with Haemophilus influenzae it was 1.56 µg/mL; in the test with Serratia marcescens, greater than 100 µg/mL; against Salmonella typhimurium it was greater than 100 µg/mL; with Klebsiella aerogenes, 25 µg/mL; against Enterobacter cloacae, 12.5 µg/mL. Also, the MIC is 50 µg/mL with Morganella morganii; 3.12 µg/mL in the test on Enterococcus faecalis; greater than 100 µg/mL against Klebsiella pneumoniae; 12.5 µg/mL in the test on Shigella flexneri; 50 µg/mL against Proteus mirabilis; 0.05 µg/mL in test [1]. Further, the MIC in the test on Streptococcus pyogenes is 1.56 µg/mL; in the test with Pseudomonas aeruginosa, greater than 100 µg/mL; against Escherichia coli it was 1.56 µg/mL; with Streptococcus agalactiae, 0.39 µg/mL.

Regarding `C[C@@H](N)C(=O)N[C@H](CCl)C(=O)O.O=C(O)C(F)(F)F`, the MIC against Staphylococcus aureus, against Haemophilus influenzae, with Serratia marcescens, in the test on Salmonella typhimurium, in the test on Klebsiella aerogenes and against Enterobacter cloacae was greater than 100 µg/mL each time. The MIC (in the test with Morganella morganii; with Enterococcus faecalis; against Klebsiella pneumoniae; with Shigella flexneri; against Proteus mirabilis; in test [1]) was greater than 100 µg/mL throughout. The MIC with Streptococcus pyogenes, in the test with Pseudomonas aeruginosa, in the test with Escherichia coli and in the test on Streptococcus agalactiae was greater than 100 µg/mL in each case.

In the case of `C[C@@H](N)C(=O)N[C@H](C)C(=O)O.O=C(O)C(F)(F)F`, the MIC with Staphylococcus aureus, against Haemophilus influenzae, with Serratia marcescens, in the test on Salmonella typhimurium, in the test on Klebsiella aerogenes and against Enterobacter cloacae was greater than 100 µg/mL throughout. Further, the MIC (against Morganella morganii; against Enterococcus faecalis; in the test on Klebsiella pneumoniae; in the test on Shigella flexneri; against Proteus mirabilis; in [1]) was greater than 100 µg/mL throughout. The MIC against Streptococcus pyogenes, against Pseudomonas aeruginosa, in the test on Escherichia coli and in the test with Streptococcus agalactiae was greater than 100 µg/mL each time.

For `C#CC[C@@H](NC(=O)[C@H](N)CCl)C(=O)O.O=C(O)C(F)(F)F`, the MIC in the test with Staphylococcus aureus, in the test on Haemophilus influenzae, in the test with Serratia marcescens, in the test with Salmonella typhimurium, in the test on Klebsiella aerogenes and in the test with Enterobacter cloacae was greater than 100 µg/mL each time. Further, the MIC (in the test with Morganella morganii; against Enterococcus faecalis; against Klebsiella pneumoniae; in the test on Shigella flexneri; in the test on Proteus mirabilis; in test [1]) was greater than 100 µg/mL throughout. The MIC in the test with Streptococcus pyogenes, with Pseudomonas aeruginosa, against Escherichia coli and with Streptococcus agalactiae was greater than 100 µg/mL each time.

As to `C#CC[C@H](N)C(=O)O`, the MIC with Staphylococcus aureus, against Haemophilus influenzae, in the test on Serratia marcescens, against Salmonella typhimurium, against Klebsiella aerogenes and in the test with Enterobacter cloacae was greater than 100 µg/mL each time. In addition, the MIC (in the test on Morganella morganii; against Enterococcus faecalis; in the test on Klebsiella pneumoniae; in the test on Shigella flexneri; against Proteus mirabilis; in [1]) was greater than 100 µg/mL each time. The MIC with Streptococcus pyogenes, in the test on Pseudomonas aeruginosa, against Escherichia coli and against Streptococcus agalactiae was greater than 100 µg/mL each time.

For `C#CC[C@@H](N)C(=O)O`, the MIC against Staphylococcus aureus was 50 µg/mL (≈ 442 µM); against Haemophilus influenzae, greater than 100 µg/mL; in the test with Serratia marcescens it was greater than 100 µg/mL; in the test on Salmonella typhimurium it was greater than 100 µg/mL; against Klebsiella aerogenes, greater than 100 µg/mL; in the test on Enterobacter cloacae, greater than 100 µg/mL. Further, the MIC (in the test on Morganella morganii; against Enterococcus faecalis; against Klebsiella pneumoniae; in the test with Shigella flexneri; in the test on Proteus mirabilis; in test [1]) was greater than 100 µg/mL in each case. Moreover, the MIC against Streptococcus pyogenes, against Pseudomonas aeruginosa, in the test with Escherichia coli and against Streptococcus agalactiae was greater than 100 µg/mL each time.

With `CSCC[C@H](N)C(=O)N[C@@H](CCl)C(=O)O.O=C(O)C(F)(F)F`, the MIC against Staphylococcus aureus is 0.025 µg/mL; against Haemophilus influenzae, 0.78 µg/mL; against Serratia marcescens it was 50 µg/mL; against Salmonella typhimurium, greater than 100 µg/mL; in the test with Klebsiella aerogenes it was 6.25 µg/mL; in the test on Enterobacter cloacae it was 6.25 µg/mL. The MIC in the test with Morganella morganii is 50 µg/mL; against Enterococcus faecalis it was 0.39 µg/mL; in the test on Klebsiella pneumoniae, greater than 100 µg/mL; against Shigella flexneri, greater than 100 µg/mL; against Proteus mirabilis, 100 µg/mL; in test [1] it was 0.025 µg/mL. Moreover, the MIC is greater than 100 µg/mL against Streptococcus pyogenes, greater than 100 µg/mL with Pseudomonas aeruginosa, 1.56 µg/mL in the test with Escherichia coli and 0.2 µg/mL against Streptococcus agalactiae.
